Reference: ChEMBL document CHEMBL4190234, “Design, synthesis and anticancer activity of new monastrol analogues bearing 1,3,4-oxadiazole moiety” (Eur J Med Chem, 2017)

Tests used:
Assay type in all cases: functional
SW-620 = assay: Growth inhibition of human SW620 cells at 10 uM incubated for 48 hrs by sulforhodamine B assay relative to control; conditions: SW-620, 48 h, read-out: GI
Procedure, shortened: (§1)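 NCI single-dose screen: cells grown in RPMI 1640 with 5% FBS and 2 mM L-glutamine, plated at 5,000–40,000 cells/well and preincubated 24 h at 37 °C, 5% CO2. Compounds taken from DMSO stock and tested at final 10 µM for 48 h. Cells fixed with TCA, stained with 0.4% SRB, absorbance read at 515 nm. Percentage growth calculated against untreated controls; controls held DMSO at the same dilution.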

SK-MEL-5 = assay: Growth inhibition of human SK-MEL-5 cells at 10 uM incubated for 48 hrs by sulforhodamine B assay relative to control; conditions: SK-MEL-5, 48 h, read-out: GI; procedure, shortened: as §1
OVCAR-8 = assay: Growth inhibition of human OVCAR8 cells at 10 uM incubated for 48 hrs by sulforhodamine B assay relative to control; conditions: OVCAR-8, 48 h, read-out: GI
Procedure, shortened: (§2)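 Single-dose screen at 10 μM final: cells in RPMI 1640, 5% FBS, 2 mM L-glutamine, plated 5,000–40,000/well, preincubated 24 h at 37°C, 5% CO2; drug 48 h; adherent cells fixed with 10% TCA, suspension cells with 16% TCA; SRB stain, absorbance 515 nm; percentage growth versus untreated control, with time-zero plates.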

K562 = assay: Growth inhibition of human K562 cells at 10 uM incubated for 48 hrs by sulforhodamine B assay relative to control; conditions: K562, 48 h, read-out: GI; procedure, shortened: as §2
NCI-H226 = assay: Growth inhibition of human NCI-H226 cells at 10 uM incubated for 48 hrs by sulforhodamine B assay relative to control; conditions: NCI-H226, 48 h, read-out: GI; procedure, shortened: as §2
BT-549 = assay: Growth inhibition of human BT549 cells at 10 uM incubated for 48 hrs by sulforhodamine B assay relative to control; conditions: BT-549, 48 h, read-out: GI; procedure, shortened: as §2
RXF 393 = assay: Growth inhibition of human RXF393 cells at 10 uM incubated for 48 hrs by sulforhodamine B assay relative to control; conditions: RXF 393, 48 h, read-out: GI; procedure, shortened: as §2
DU-145 = assay: Growth inhibition of human DU145 cells at 10 uM incubated for 48 hrs by sulforhodamine B assay relative to control; conditions: DU-145, 48 h, read-out: GI; procedure, shortened: as §2
HCC 2998 = assay: Growth inhibition of human HCC2998 cells at 10 uM incubated for 48 hrs by sulforhodamine B assay relative to control; conditions: HCC 2998, 48 h, read-out: GI; procedure, shortened: as §2
EKVX = assay: Growth inhibition of human EKVX cells at 10 uM incubated for 48 hrs by sulforhodamine B assay relative to control; conditions: read-out: GI; procedure, shortened: as §2
CAKI-1 = assay: Growth inhibition of human Caki1 cells at 10 uM incubated for 48 hrs by sulforhodamine B assay relative to control; conditions: CAKI-1, 48 h, read-out: GI; procedure, shortened: as §2
OVCAR-3 = assay: Growth inhibition of human OVCAR3 cells at 10 uM incubated for 48 hrs by sulforhodamine B assay relative to control; conditions: OVCAR-3, 48 h, read-out: GI; procedure, shortened: as §2
A498 = assay: Growth inhibition of human A498 cells at 10 uM incubated for 48 hrs by sulforhodamine B assay relative to control; conditions: A498, 48 h, read-out: GI; procedure, shortened: as §2
NCI-H322M = assay: Growth inhibition of human NCI-H322M cells at 10 uM incubated for 48 hrs by sulforhodamine B assay relative to control; conditions: read-out: GI; procedure, shortened: as §2
SF-268 = assay: Growth inhibition of human SF268 cells at 10 uM incubated for 48 hrs by sulforhodamine B assay relative to control; conditions: SF-268, 48 h, read-out: GI; procedure, shortened: as §1
MDA-MB-468 = assay: Growth inhibition of human MDA-MB-468 cells at 10 uM incubated for 48 hrs by sulforhodamine B assay relative to control; conditions: MDA-MB-468, 48 h, read-out: GI; procedure, shortened: as §2
IGROV-1 = assay: Growth inhibition of human IGROV1 cells at 10 uM incubated for 48 hrs by sulforhodamine B assay relative to control; conditions: IGROV-1, 48 h, read-out: GI; procedure, shortened: as §2
KM12 = assay: Growth inhibition of human KM12 cells at 10 uM incubated for 48 hrs by sulforhodamine B assay relative to control; conditions: KM12, 48 h, read-out: GI; procedure, shortened: as §2
COLO 205 = assay: Growth inhibition of human COLO205 cells at 10 uM incubated for 48 hrs by sulforhodamine B assay relative to control; conditions: COLO 205, 48 h, read-out: GI; procedure, shortened: as §2
RPMI-8226 = assay: Growth inhibition of human RPMI8226 cells at 10 uM incubated for 48 hrs by sulforhodamine B assay relative to control; conditions: RPMI-8226, 48 h, read-out: GI; procedure, shortened: as §2
PC-3 = assay: Growth inhibition of human PC3 cells at 10 uM incubated for 48 hrs by sulforhodamine B assay relative to control; conditions: PC-3, 48 h, read-out: GI; procedure, shortened: as §2
MOLT-4 = assay: Growth inhibition of human MOLT4 cells at 10 uM incubated for 48 hrs by sulforhodamine B assay relative to control; conditions: MOLT-4, 48 h, read-out: GI; procedure, shortened: as §2
SN12C = assay: Growth inhibition of human SN12C cells at 10 uM incubated for 48 hrs by sulforhodamine B assay relative to control; conditions: read-out: GI; procedure, shortened: as §1
SK-OV-3 = assay: Growth inhibition of human SKOV3 cells at 10 uM incubated for 48 hrs by sulforhodamine B assay relative to control; conditions: SK-OV-3, 48 h, read-out: GI; procedure, shortened: as §1
SF-295 = assay: Growth inhibition of human SF295 cells at 10 uM incubated for 48 hrs by sulforhodamine B assay relative to control; conditions: SF-295, 48 h, read-out: GI; procedure, shortened: as §1
M14 = assay: Growth inhibition of human M14 cells at 10 uM incubated for 48 hrs by sulforhodamine B assay relative to control; conditions: M14, 48 h, read-out: GI; procedure, shortened: as §2
HOP-92 = assay: Growth inhibition of human HOP92 cells at 10 uM incubated for 48 hrs by sulforhodamine B assay relative to control; conditions: HOP-92, 48 h, read-out: GI; procedure, shortened: as §2
HOP-62 = assay: Growth inhibition of human HOP62 cells at 10 uM incubated for 48 hrs by sulforhodamine B assay relative to control; conditions: HOP-62, 48 h, read-out: GI; procedure, shortened: as §2
Malme-3M = assay: Growth inhibition of human MALME-3M cells at 10 uM incubated for 48 hrs by sulforhodamine B assay relative to control; conditions: read-out: GI; procedure, shortened: as §2
NCI-H460 = assay: Growth inhibition of human NCI-H460 cells at 10 uM incubated for 48 hrs by sulforhodamine B assay relative to control; conditions: NCI-H460, 48 h, read-out: GI; procedure, shortened: as §2

Row | Structure (SMILES) | inhibition of growth at 10 µM (SW-620) | inhibition of growth at 10 µM (SK-MEL-5) | inhibition of growth at 10 µM (OVCAR-8) | inhibition of growth at 10 µM (K562) | inhibition of growth at 10 µM (NCI-H226) | inhibition of growth at 10 µM (BT-549) | inhibition of growth at 10 µM (RXF 393) | inhibition of growth at 10 µM (DU-145) | inhibition of growth at 10 µM (HCC 2998) | inhibition of growth at 10 µM (EKVX) | inhibition of growth at 10 µM (CAKI-1) | inhibition of growth at 10 µM (OVCAR-3) | inhibition of growth at 10 µM (A498) | inhibition of growth at 10 µM (NCI-H322M) | inhibition of growth at 10 µM (SF-268) | inhibition of growth at 10 µM (MDA-MB-468) | inhibition of growth at 10 µM (IGROV-1) | inhibition of growth at 10 µM (KM12) | inhibition of growth at 10 µM (COLO 205) | inhibition of growth at 10 µM (RPMI-8226) | also measured
1 | CC(=O)C1=C(C)NC(SCc2nnc(-c3ccc(C)cc3)o2)=NC1c1ccc(F)cc1 (stereo not given) | < 10% | < 10% | < 10% | < 10% | 10.4% | 13.9% | < 10% | < 10% | < 10% | < 10% | 12% | < 10% | < 10% | < 10% | < 10% | < 10% | 11% | < 10% | < 10% | 16.3% | inhibition of growth at 10 µM (PC-3): 14.7%; inhibition of growth at 10 µM (MOLT-4): < 10%; inhibition of growth at 10 µM (SN12C): < 10%; inhibition of growth at 10 µM (SK-OV-3): < 10%; inhibition of growth at 10 µM (SF-295): < 10%; inhibition of growth at 10 µM (M14): < 10%; inhibition of growth at 10 µM (HOP-92): < 10%; inhibition of growth at 10 µM (HOP-62): < 10%; inhibition of growth at 10 µM (Malme-3M): < 10%; inhibition of growth at 10 µM (NCI-H460): < 10%
2 | CCOC(=O)C1=C(C)NC(SCc2nnc(-c3ccc(OC)cc3)o2)=NC1c1ccc(F)cc1 (stereo not given) | < 10% | < 10% | < 10% | < 10% | 10.4% | < 10% | 14.5% | < 10% | < 10% | < 10% | 24.9% | < 10% | < 10% | < 10% | < 10% | < 10% | < 10% | < 10% | < 10% | < 10% | inhibition of growth at 10 µM (PC-3): 12.5%; inhibition of growth at 10 µM (MOLT-4): < 10%; inhibition of growth at 10 µM (SN12C): < 10%; inhibition of growth at 10 µM (SK-OV-3): 14.2%; inhibition of growth at 10 µM (SF-295): < 10%; inhibition of growth at 10 µM (M14): < 10%; inhibition of growth at 10 µM (HOP-92): 21.4%; inhibition of growth at 10 µM (HOP-62): 12%; inhibition of growth at 10 µM (Malme-3M): < 10%; inhibition of growth at 10 µM (NCI-H460): < 10%
3 | COc1ccc(-c2nnc(CSC3=NC(c4ccc(F)cc4)C(C(C)=O)=C(C)N3)o2)cc1 (stereo not given) | < 10% | < 10% | < 10% | < 10% | < 10% | < 10% | < 10% | < 10% | < 10% | < 10% | 29.9% | < 10% | < 10% | < 10% | < 10% | < 10% | < 10% | < 10% | < 10% | 14% | inhibition of growth at 10 µM (PC-3): 18.7%; inhibition of growth at 10 µM (MOLT-4): 10.9%; inhibition of growth at 10 µM (SN12C): < 10%; inhibition of growth at 10 µM (SK-OV-3): 18.3%; inhibition of growth at 10 µM (SF-295): < 10%; inhibition of growth at 10 µM (M14): 13.4%; inhibition of growth at 10 µM (HOP-92): 16.5%; inhibition of growth at 10 µM (HOP-62): 19.4%; inhibition of growth at 10 µM (Malme-3M): 12.3%; inhibition of growth at 10 µM (NCI-H460): < 10%
